{"source": "ChEMBL document CHEMBL4825662", "about": "(J Med Chem, 2021)", "key": {"[1]": {"tested_on": "Respiratory syncytial virus", "experiment": "Antiviral activity against Respiratory syncytial virus Memphis 37b infected in human HEp2 cells by plaque assay", "format": "functional, organism-based", "details": "HEp-2"}, "Human orthopneumovirus [2]": {"tested_on": "Human orthopneumovirus", "experiment": "Antiviral activity against Respiratory syncytial virus A Memphis 37b infected in human assessed as reduction in mean AUC of viral load at 200 mg administered twice daily administered for 5 days by cell-based infectivity assay", "format": "functional", "design": "scale not given: the % may be the effect or the level left", "details": "time 5 day", "in_short": "(§1)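 Healthy adult volunteers aged 18–45 with low serum pre-existing RSV-specific antibodies were challenged on day zero with about 4 log10 PFU of RSV-A Memphis 37b. Subjects were randomized into 3 equal groups: 200 mg, 350 mg or placebo twice daily for 5 days, begun after infection was confirmed. Viral load in nasal wash was measured by RT-qPCR or by cell-based infectivity assay, and AUC was compared with placebo.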"}, "[3]": {"experiment": "Protein binding in dog plasma assessed as unbound fraction at 5 uM by LC-MS/MS analysis based equilibrium dialysis method", "format": "ADME, cell-free, Canis lupus familiaris"}, "[4]": {"experiment": "Tmax in Sprague-Dawley rat at 50 mg/kg, po measured after 0.02 to 24 hrs by UHPLC-TOF method", "format": "ADME, organism-based", "details": "in vivo, time 0.02-24 hrs"}, "[5]": {"tested_on": "Respiratory syncytial virus", "experiment": "Antiviral activity against Respiratory syncytial virus infected in human airway epithelial cells assessed as reduction in RSV titer at 10 nM preincubated for 2 hrs followed by viral infection and measured after 7 day post infection by luminescence assay relative to control", "format": "functional, HAE", "in_short": "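Primary HAE cells were differentiated for 61 days on type IV collagen-coated trans-well inserts (n = 3 cultures). Compound at 10 nM was given basolaterally for 2 h before apical inoculation with 4 × 10⁵ pfu of luciferase-expressing recombinant RSV. Apical virus titer was read by luminescence on days 7 and 8 post-infection and compared with untreated controls. Data are mean SD.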"}, "[6]": {"experiment": "Cardiotoxicity in guinea pig assessed as effect on QT interval", "format": "toxicity, Cavia porcellus"}, "[7]": {"experiment": "Intrinsic clearance in human liver microsomes preincubated followed by NADPH addition and measured up to 45 mins by LC-MS/MS analysis", "format": "ADME, Microsome"}, "Human orthopneumovirus [8]": {"tested_on": "Human orthopneumovirus", "experiment": "Antiviral activity against Respiratory syncytial virus A Memphis 37b infected in human assessed as reduction in mean AUC of viral load at 350 mg administered twice daily administered for 5 days by RT-qPCR analysis", "format": "functional", "design": "scale not given: the % may be the effect or the level left", "details": "time 5 day", "in_short": "as §1"}, "[9]": {"experiment": "Induction of adverse effect in human infected with Respiratory syncytial virus A Memphis 37b assessed as diarrhea at 200 to 350 mg administered twice daily administered for 5 days", "details": "in vivo, 120 h, dose 200-350 mg, time 5 day", "in_short": "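Challenge study in healthy adults aged 18–45 inoculated with about 4 log10 PFU of RSV-A Memphis 37b. Dosing was 200 or 350 mg twice daily for 5 days after infection was confirmed. Adverse events were monitored daily. ECG, physical examination and urinalysis were done at prespecified time points.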"}, "[10]": {"experiment": "Thermodynamic solubility in PBS at 1 to 100 uM at pH 7.4 by HPLC-UV method", "format": "physicochemical", "details": "dose 1-100 µM, read-out: Therm_solubility"}, "[11]": {"experiment": "Cmax in CD1 mouse at 10 mg/kg, po measured after 0.083 to 24 hrs by UHPLC-TOF method", "format": "ADME, organism-based", "design": "route oral, time 0.083-24 hrs, dose 10 mg/kg", "details": "in vivo"}}, "note": "pEC50: −log10 of the molar value.", "data": [{"smiles": "NCc1ccc2c(c1)nc(CN1C(=O)C3(CC3)c3ccc(F)cc31)n2CCCC(F)(F)F", "note": "[SISUNATOVIR]", "values": [{"measurement": "pEC50", "setting": "[1]", "result": 8.93}, {"measurement": "Activity", "setting": "Human orthopneumovirus [2]", "result": 76.42, "unit": "%"}, {"measurement": "fraction unbound at 5 µM", "setting": "[3]", "result": 0.27}, {"measurement": "Tmax", "setting": "[4]", "result": 5.3, "unit": "h"}, {"measurement": "log(activity)", "setting": "[5]", "result": 2.3}, {"measurement": "Activity", "setting": "[6]", "result": "Toxic"}, {"measurement": "intrinsic clearance (CLint)", "setting": "[7]", "result": 44, "unit": "µL/min"}, {"measurement": "Activity", "setting": "Human orthopneumovirus [8]", "result": 63.05, "unit": "%"}, {"measurement": "Activity", "setting": "[9]", "result": "Toxic"}, {"measurement": "solubility thermodynamic", "setting": "[10]", "result": 417, "unit": "µM"}, {"measurement": "Cmax", "setting": "[11]", "result": 224, "unit": "ng/mL"}]}]}
